Experimental data reported in ChEMBL document CHEMBL1159309, “A prolyl endopeptidase-inhibiting benzofuran dimer from Polyozellus multiflex” (J Nat Prod, 2002).

What was measured:
Parameters in all cases: scale not given: the % may be the effect or the level left
[1] = Inhibition of elastase at 12.2 uM relative to control
Method in brief: (§1)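 Enzyme assays run per supplier catalogue protocols, substrates as printed: […], elastase N-succinyl-Ala-Ala-Ala-pNA. Test sample given in MeOH; control received 10 µL MeOH in its place. Activity relative to solvent-treated control, mean of five data points with standard error of the mean.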

[2] = Inhibition of elastase at 2.4 uM relative to control; method in brief: as §1
[3] = Inhibition of trypsin at 2.4 uM relative to control; method in brief: as §1
[4] = Inhibition of elastase at 97.6 uM relative to control; method in brief: as §1
[5] = Inhibition of trypsin at 97.6 uM relative to control; method in brief: as §1
[6] = Inhibition of chymotrypsin at 2.4 uM relative to control; method in brief: as §1
[7] = Inhibition of chymotrypsin at 97.6 uM relative to control; method in brief: as §1
[8] = Inhibition of trypsin at 12.2 uM relative to control; method in brief: as §1
[9] = Inhibition of chymotrypsin at 12.2 uM relative to control; method in brief: as §1

Work on `COC(=O)c1oc2cc(O)c(O)cc2c1-c1c(C(=O)OC)oc2cc(O)c(O)cc12` yielded an Activity [1] of 27.6%, an Activity [2] of 22% and an Activity [3] of 3.1%. It also gave an Activity [4] of 29%, an Activity [5] of 5.9% and an Activity [6] of 3.7%. For the same compound, the Activity [7] was 4%, the Activity [8] was 5.6% and the Activity [9] was 6.6%.
